Holding throughout (assay type): functional
The nature of assay [1]: Anti-coagulation activity evaluated as activated partial thromboplastin time (APTT) determined for 25 ug/ml in pooled normal plasma. The essentials:
(§1)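 Activated partial thromboplastin time was measured in pooled normal human plasma with a commercial liquid silica-activator APTT kit. Polymer was added to the plasma, and clotting time was recorded in seconds. Plasma without polymer served as the control, and heparin was the positive control.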

Assay [2] is described as follows: Anti-coagulation activity evaluated as activated partial thromboplastin time (APTT) of the non-sulfated compound determined for 25 ug/mL in pooled normal plasma. The method in brief:
as §1

Assay [3] can be described thus: Anti-coagulation activity evaluated as activated partial thromboplastin time (APTT) of the sulfated compound determined for 25 ug/mL in pooled normal plasma. The essentials: as §1
A short description of assay [4]: Anti-coagulation activity evaluated as activated partial thromboplastin time (APTT) determined for 250 ug/ml in pooled normal plasma. The method in brief: as §1

In the case of `CCC(C)C(=O)N[C@H](CCCCN)C(=O)[O-].[Na+]` (stereo partly drawn), the APTT in assay [1] was determined as 33 s.
`CCC(C)C(=O)N[C@H](CC(C)C)C(=O)[O-].[Na+]` (stereo partly drawn) returned an APTT in assay [1] of 36 s.
The same measure, in the same setting: as for `CCC(C)C(=O)N[C@H](Cc1ccc(O)cc1)C(=O)[O-].[Na+]` (stereo partly drawn), the figure is 32 s.
In the case of `CCC(C)C(=O)N1C[C@@H](OS(=O)(=O)O)C[C@@H]1C(=O)O` (stereo partly drawn), the APTT stood at 37 s in assay [2] and 100 s in assay [3].
With `CCC(C)C(=O)N[C@H](Cc1c[nH]cn1)C(=O)[O-].[Na+]` (stereo partly drawn), the APTT in assay [1] came out at 30 s.
On to `CCC(C)C(=O)N[C@H](Cc1ccc(OS(=O)(=O)[O-])cc1)C(=O)[O-].[Na+].[Na+]` (stereo partly drawn), for which the APTT in assay [2] worked out at 35 s; in assay [3], 45 s.
Regarding `CCC(C)C(=O)N[C@H](Cc1ccccc1)C(=O)[O-].[Na+]` (stereo partly drawn), the APTT in assay [1] amounted to 56 s; in assay [4], 109 s.
Consider `CCC(C)C(=O)N1CCC[C@@H]1C(=O)[O-].[Na+]` (stereo partly drawn), for which the APTT in assay [1] is listed as 55 s; in assay [4] it was 109 s.
`CCC(C)C(=O)N1CC[C@H](OS(=O)(=O)O)C1` (stereo partly drawn): the values for the APTT in assay [2] and in assay [3] were 39 s and 32 s, respectively.
For the compound `CCC(C)C(=O)N[C@H](CO)C(=O)O` (stereo partly drawn), the APTT in assay [1] is reported as 39 s.
Turning to `CCC(C)C(=O)N[C@H](COS(=O)(=O)[O-])C(=O)[O-].[Na+].[Na+]` (stereo partly drawn), the APTT in assay [2] was 32 s; in assay [3], 35 s.
For the compound `CCC(C)C(=O)NCC(=O)O` (stereo not drawn), in assay [1], the APTT was 40 s.
The compound `CCC(C)C(=O)N1C[C@@H](O)C[C@@H]1C(=O)O` (relative stereo) displayed an APTT in assay [1] of 37 s.
Compound `CCC(C)C(=O)N[C@@H](C(=O)[O-])C(C)(C)C.[Na+]` (stereo partly drawn) came in with an APTT in assay [1] of 36 s.
With `CCC(C)C(=O)N1C[C@H](O)C[C@@H]1C(=O)O` (relative stereo), in assay [1], the APTT was 35 s.
Regarding `CCC(C)C(=O)N[C@H](CCC(=O)[O-])C(=O)[O-].[Na+].[Na+]` (stereo partly drawn), the APTT in assay [1] is given as 56 s; in assay [4] it was 75 s.

For the origin of these results see ChEMBL document CHEMBL1132944, “Poly(N-acryl amino acids): a new class of biologically active polyanions” (2000).
